In experiment [1] the target is T1, CREB-binding protein/Histone acetyltransferase p300 (Homo sapiens) (UniProt Q09472+Q92793). Kind of experiment: Inhibition of CREBBP/EP300 in human HCT-116 cells assessed as reduction in c-Myc mRNA expression at 10 uM by Q-PCR analysis. The experiment is classed as cell-based.
Experiment [2] deals with T1, CREB-binding protein/Histone acetyltransferase p300 (Homo sapiens). Nature of the experiment: Inhibition of CREBBP/EP300 in human HCT-116 cells assessed as reduction in H3K18Ac at 10 uM for 24 hrs by Western blot analysis. It is filed as cell-based. In outline: (§1)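 HCT116 human colorectal cancer cells were exposed to ligand at 10 μM for 6, 16 or 24 h. c-Myc, H3K18Ac and H3K27Ac levels were read by western blot, with acetylation marks expressed relative to the t = 0 level.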

For experiment [3] the target is unchanged. Nature of the experiment: Inhibition of CREBBP/EP300 in human HCT-116 cells assessed as reduction in H3K18Ac at 10 uM for 6 hrs by Western blot analysis. It is filed as cell-based. In outline: as §1
For experiment [4] the target is unchanged. Nature of the experiment: Inhibition of CREBBP/EP300 in human HCT-116 cells assessed as reduction in H3K27Ac at 10 uM for 6 hrs by Western blot analysis. The experiment is classed as cell-based. In outline: as §1
For experiment [5] the target is unchanged. Kind of experiment: Inhibition of CREBBP/EP300 in human HCT-116 cells assessed as reduction in c-Myc expression at 10 uM for 24 hrs by Western blot analysis. The experiment is classed as cell-based. In outline:
as §1

A further experiment has as its target CREB-binding protein (Homo sapiens, UniProt Q92793). Nature of the experiment: Binding affinity to human CREBBP bromodomain expressed in Escherichia coli BL21 (DE3)-RIL assessed as dissociation constant by ITC assay.

SMILES strings stand for the structures. Activity calls are given as the source filed them. The rule behind the calls is not given here.

T1 sequence (Q09472 whole entry, looked up): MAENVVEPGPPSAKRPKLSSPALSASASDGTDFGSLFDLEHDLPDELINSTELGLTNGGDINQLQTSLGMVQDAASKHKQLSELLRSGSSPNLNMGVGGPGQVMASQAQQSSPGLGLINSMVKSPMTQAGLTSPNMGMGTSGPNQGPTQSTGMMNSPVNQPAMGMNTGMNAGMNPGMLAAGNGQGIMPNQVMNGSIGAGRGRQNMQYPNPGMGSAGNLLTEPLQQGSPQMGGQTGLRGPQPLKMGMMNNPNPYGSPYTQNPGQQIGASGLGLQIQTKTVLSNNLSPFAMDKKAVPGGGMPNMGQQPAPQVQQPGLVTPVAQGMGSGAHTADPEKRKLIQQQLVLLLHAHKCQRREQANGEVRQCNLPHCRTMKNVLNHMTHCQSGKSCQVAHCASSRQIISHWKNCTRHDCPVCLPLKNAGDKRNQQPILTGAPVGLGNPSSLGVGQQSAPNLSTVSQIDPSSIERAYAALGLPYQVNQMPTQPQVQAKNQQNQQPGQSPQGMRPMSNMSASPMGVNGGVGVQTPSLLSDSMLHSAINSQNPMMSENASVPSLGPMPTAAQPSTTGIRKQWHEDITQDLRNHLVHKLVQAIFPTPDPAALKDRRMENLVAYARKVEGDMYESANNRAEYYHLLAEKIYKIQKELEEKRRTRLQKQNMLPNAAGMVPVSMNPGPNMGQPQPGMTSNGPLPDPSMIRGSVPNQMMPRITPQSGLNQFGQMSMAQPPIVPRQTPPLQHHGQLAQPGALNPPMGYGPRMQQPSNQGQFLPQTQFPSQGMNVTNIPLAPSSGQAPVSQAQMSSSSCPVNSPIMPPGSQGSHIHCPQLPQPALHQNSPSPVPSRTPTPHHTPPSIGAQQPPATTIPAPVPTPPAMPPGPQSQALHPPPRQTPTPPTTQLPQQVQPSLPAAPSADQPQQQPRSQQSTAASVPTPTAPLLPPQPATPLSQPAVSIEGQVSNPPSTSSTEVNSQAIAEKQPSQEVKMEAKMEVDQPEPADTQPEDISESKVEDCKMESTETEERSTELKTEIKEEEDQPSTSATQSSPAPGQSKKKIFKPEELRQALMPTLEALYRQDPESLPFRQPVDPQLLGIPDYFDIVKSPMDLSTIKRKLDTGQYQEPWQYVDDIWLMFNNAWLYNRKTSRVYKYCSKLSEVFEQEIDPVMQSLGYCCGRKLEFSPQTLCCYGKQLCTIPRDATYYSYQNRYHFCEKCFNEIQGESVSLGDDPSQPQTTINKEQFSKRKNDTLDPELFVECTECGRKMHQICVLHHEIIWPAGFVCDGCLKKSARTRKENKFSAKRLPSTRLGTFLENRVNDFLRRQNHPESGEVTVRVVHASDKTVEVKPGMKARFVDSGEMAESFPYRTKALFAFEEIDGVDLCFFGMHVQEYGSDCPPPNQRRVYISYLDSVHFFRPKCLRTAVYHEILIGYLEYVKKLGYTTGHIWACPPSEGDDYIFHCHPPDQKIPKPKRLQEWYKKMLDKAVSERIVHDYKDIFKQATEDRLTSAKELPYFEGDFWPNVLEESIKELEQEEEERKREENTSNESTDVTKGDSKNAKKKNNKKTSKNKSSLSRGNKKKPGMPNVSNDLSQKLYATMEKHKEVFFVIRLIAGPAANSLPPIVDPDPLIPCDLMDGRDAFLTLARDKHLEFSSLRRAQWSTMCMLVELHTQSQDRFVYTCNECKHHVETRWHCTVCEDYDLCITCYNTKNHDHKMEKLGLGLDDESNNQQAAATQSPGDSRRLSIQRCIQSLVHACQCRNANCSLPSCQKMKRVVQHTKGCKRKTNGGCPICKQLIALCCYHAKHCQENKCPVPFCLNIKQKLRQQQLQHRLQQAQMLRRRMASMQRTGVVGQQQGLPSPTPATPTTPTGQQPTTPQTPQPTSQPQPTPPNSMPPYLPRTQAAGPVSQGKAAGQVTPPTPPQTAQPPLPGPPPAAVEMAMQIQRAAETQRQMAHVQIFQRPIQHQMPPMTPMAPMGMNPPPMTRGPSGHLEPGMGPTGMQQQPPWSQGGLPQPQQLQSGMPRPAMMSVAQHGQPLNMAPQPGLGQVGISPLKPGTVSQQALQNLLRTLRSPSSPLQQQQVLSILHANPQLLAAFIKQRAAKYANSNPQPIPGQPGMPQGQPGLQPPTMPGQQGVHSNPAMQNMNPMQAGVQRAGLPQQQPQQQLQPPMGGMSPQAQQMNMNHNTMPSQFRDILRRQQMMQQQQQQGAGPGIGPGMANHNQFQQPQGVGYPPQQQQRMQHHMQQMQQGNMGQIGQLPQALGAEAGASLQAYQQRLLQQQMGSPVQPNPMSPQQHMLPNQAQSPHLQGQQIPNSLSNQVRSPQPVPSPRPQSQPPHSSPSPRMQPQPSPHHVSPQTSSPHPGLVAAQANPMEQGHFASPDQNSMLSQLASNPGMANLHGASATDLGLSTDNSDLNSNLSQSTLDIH
T1 sequence (Q92793 whole entry, looked up): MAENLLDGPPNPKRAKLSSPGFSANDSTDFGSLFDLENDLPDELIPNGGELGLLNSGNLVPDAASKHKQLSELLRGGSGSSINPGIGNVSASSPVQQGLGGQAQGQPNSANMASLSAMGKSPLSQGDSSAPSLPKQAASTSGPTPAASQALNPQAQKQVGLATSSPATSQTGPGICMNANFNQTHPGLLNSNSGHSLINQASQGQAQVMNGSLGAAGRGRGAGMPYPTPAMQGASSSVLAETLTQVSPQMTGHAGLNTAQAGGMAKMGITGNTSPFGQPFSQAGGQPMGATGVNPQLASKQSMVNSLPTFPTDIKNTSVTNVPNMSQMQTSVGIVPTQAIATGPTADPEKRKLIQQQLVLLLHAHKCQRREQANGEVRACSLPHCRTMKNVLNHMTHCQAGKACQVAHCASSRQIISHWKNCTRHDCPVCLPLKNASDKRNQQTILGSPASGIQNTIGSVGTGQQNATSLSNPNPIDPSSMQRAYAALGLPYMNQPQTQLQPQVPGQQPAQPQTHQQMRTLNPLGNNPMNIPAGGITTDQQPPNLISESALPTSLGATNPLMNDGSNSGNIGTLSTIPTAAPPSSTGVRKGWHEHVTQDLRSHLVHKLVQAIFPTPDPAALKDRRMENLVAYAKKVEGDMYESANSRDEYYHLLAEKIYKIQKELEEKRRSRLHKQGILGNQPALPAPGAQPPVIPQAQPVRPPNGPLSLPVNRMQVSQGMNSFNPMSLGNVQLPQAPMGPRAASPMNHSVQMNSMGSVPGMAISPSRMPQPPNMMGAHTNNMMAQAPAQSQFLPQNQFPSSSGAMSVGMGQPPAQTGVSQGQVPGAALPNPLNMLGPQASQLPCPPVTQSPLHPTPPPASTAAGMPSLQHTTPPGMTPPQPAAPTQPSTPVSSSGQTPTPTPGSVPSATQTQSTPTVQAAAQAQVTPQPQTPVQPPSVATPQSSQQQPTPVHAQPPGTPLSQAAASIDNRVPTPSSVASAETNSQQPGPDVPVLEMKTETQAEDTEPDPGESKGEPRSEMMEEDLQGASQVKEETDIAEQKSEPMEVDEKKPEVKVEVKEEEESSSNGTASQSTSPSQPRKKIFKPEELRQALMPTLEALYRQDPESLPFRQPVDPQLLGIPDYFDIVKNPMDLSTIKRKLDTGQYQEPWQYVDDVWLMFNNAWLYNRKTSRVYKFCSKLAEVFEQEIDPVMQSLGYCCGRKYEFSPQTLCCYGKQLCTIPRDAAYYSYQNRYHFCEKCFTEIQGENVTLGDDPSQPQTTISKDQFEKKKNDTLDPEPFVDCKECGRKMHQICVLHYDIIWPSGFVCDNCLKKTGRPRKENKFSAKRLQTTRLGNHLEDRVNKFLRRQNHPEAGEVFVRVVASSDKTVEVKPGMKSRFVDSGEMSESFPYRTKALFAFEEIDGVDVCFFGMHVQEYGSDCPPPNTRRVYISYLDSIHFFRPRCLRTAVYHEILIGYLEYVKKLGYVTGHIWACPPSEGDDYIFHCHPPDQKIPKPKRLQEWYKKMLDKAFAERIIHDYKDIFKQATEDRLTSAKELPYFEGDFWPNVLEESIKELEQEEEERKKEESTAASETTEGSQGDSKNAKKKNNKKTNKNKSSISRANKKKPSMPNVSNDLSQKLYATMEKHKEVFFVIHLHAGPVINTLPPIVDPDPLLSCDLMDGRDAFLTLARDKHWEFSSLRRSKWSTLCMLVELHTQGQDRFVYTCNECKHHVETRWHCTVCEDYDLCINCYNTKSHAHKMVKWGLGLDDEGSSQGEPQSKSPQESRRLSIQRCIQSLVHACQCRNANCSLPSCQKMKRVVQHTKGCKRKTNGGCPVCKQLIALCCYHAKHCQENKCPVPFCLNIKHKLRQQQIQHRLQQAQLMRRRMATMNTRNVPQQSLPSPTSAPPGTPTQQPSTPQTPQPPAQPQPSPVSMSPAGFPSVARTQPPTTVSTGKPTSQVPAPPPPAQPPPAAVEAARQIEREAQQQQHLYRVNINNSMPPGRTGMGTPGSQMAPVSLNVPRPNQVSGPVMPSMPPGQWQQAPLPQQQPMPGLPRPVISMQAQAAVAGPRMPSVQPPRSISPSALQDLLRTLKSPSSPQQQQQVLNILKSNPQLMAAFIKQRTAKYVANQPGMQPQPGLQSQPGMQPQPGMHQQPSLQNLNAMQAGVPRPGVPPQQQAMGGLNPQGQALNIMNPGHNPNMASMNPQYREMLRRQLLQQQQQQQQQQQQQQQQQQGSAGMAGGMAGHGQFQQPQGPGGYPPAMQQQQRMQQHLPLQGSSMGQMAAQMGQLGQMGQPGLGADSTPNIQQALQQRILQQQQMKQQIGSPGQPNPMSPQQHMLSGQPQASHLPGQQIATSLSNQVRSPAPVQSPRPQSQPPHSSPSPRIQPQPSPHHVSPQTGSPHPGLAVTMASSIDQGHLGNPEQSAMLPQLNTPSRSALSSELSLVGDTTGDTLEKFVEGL
CREB-binding protein, sequence (Q92793 whole entry): as the sequence (Q92793 whole entry, looked up) above

For the molecule `COc1ccc2c(c1)N(CCC/C=C/c1cccc3c1N[C@H](C)CC(=O)N3)CCC2`, the inhibition entry in experiment [1] is “Active”. In addition, the inhibition in experiment [2] worked out at 30%; in experiment [3], 70%; in experiment [4], 70%.

For the molecule `COc1ccc2c(c1)N(CCC/C=C/c1cccc3c1N[C@@H](C)CC(=O)N3)CCC2`, the inhibition entry in experiment [5] was “inactive”. The Kd result at CREB-binding protein is on record as “Not Active”.

For the origin of these results see ChEMBL document CHEMBL5029150, “Controlling Intramolecular Interactions in the Design of Selective, High-Affinity Ligands for the CREBBP Bromodomain” (J Med Chem, 2021).
